Laboratory results taken from the RNAGym collection of RNA variant scans (doi:10.1126/science.aae0568).
This sample holds only a part of the variants without activity.

B1: tRNA (parent)
chain: GUUCCGUUGGCGUAAUGGUAACGCGUCUCCCUCCUAAGGAGAAGACUGCGGGUUCGAGUCCCGUACGGAACG

Variants of: B1
Experiment: yeast fitness relative to wild type (ratio to wild type); higher = fitter; tRNA-Arg(CCU), competitive growth, 37 C, YPD
In short: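 Start and end populations of a pooled competition were compared by 100-nucleotide paired-end sequencing of gene amplicons. The Saccharomyces cerevisiae strains carried tRNA-Arg(CCU) gene variants at the native genomic locus, synthesised with a 3% per-site mutation rate at 69 sites, and competed in YPD at 37°C for 24 hours in six parallel replicates. Darwinian fitness relative to wild type was based on the change in genotype frequencies. Genotypes required ≥ 100 starting reads, and estimates < 0.5 were set to 0.5.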

Variant	yeast fitness
GUUCUGUUGGCGUAAUGGUAACGCGUCUCCCUCGUAUGGAGAAGACUGGGGGUUCAAGUCCCGUACGGAACG [C5U C34G A37U C49G G56A]	≤ 0.5
GUUCUGUUGGCGUAAUGGUAACGCGUCUCCCUCGCAAGGAGAAGACUGCGGGUUCGAGUCCCGUACGGAACG [C5U C34G U35C]	0.533
GUUCUGUUGGCGUAAUGGUAACGCGUCUCCCUCUUAAGGAGAAGACUGCGGGUUCGAGUCCCGUACGGAACG [C5U C34U]	0.746
GUUCUGUUGGCGUAAUGGUAACGCGUCUCCCUCUUAAGGCGAAGACUGCGGGUUCGAGUCCCGUACGGAACG [C5U C34U A40C]	≤ 0.5
GUUCUGUUGGCGUAAUGGUAACGCGUCUCCCUCUUAAGGAGAAGACUGCGGGUUCGAGUUCCGUACGGAACG [C5U C34U C60U]	≤ 0.5
GUUCUGUUGGCGUAAUGGUAACGCGUCUCCCUCUCAAGGAGAAGACUGCGGGUUCGAGUCCCGUACGGACCG [C5U C34U U35C A70C]	≤ 0.5
GUUCUGUUGGCGUAAUGGUAACGCGUCUCCCUCCUAAGGAGAAGAGUGCGGGUUCGAGUCCCGUACGGAACG [C5U C46G]	0.93
GUUCUGUUGGCGUAAUGGUAACGCGUCUCCCUCCUAAGGAGAAGAGUGCGGGUUCGAGUCCCGUGCGGAACG [C5U C46G A65G]	0.661
GUUCUGUUGGCGUAAUGGUAACGCGUCUCCCUCCUAAGGAGAAGAUUGCGGGUUACAGUCCCGUACGGAACG [C5U C46U C55A G56C]	≤ 0.5
GUUCUGUUGGCGUAAUGGUAACGCGUCUCCCUCCUAAGGAGAAGAUUGCGGGUUCGAGUGCCGUACGGAACG [C5U C46U C60G]	≤ 0.5
GUUCUGUUGGCGUAAUGGUAACGCGUCUCCCUCCUAAGGAGAAGAUUGCGGGUUCGAGGCCCGUACGGAACG [C5U C46U U59G]	0.538
GUUCUGUUGGCGUAAUGGUAACGCGUCUCCCUCCUAAGGAGAAGACUGAGGGUUCGAGUCCCGUACGGAACG [C5U C49A]	0.78
GUUCUGUUGGCGUAAUGGUAACGCGUCUCCCUCCUAAGGAGAAGACUGAGGGUUCGAGUCCCGUAUGGAACG [C5U C49A C66U]	0.551
GUUCUGUUGGCGUAAUGGUAACGCGUCUCCCUCCUAAGGAGAAGACUGGGGGUUCGAGUCCCGUACGGUACG [C5U C49G A69U]	0.629
GUUCUGUUGGCGUAAUGGUAACGCGUCUCCCUCCUAAGGAGAAGACUGUGGGUUCGAGUCCCGUACGGAACG [C5U C49U]	0.953
GUUCUGUUGGCGUAAUGGUAACGCGUCUCCCUCCUAAGGAGAAGACUGUGGGUUCGAGUCCCGUAAAGAACG [C5U C49U C66A G67A]	≤ 0.5
GUUCUGUUGGCGUAAUGGUAACGCGUCUCCCUCCUAAGGAGAAGACUGUGGGUUCUAGUCCCGUACGGAACG [C5U C49U G56U]	0.538
GUUCUGUUGGCGUAAUGGUAACGCGUCUCCCUCCUAAGGAGAAGACUGCGGGUUGGAGUCCCGUACGGUACG [C5U C55G A69U]	≤ 0.5
GUUCUGUUGGCGUAAUGGUAACGCGUCUCCCUCCUAAGGAGAAGACUGCGGGUUUGAGUCCCGUACGGAACG [C5U C55U]	0.864

Variant	yeast fitness
GUUCUGUUGGCGUAAUGGUAACGCGUCUCCCUCCUAAGGAGAAGACUGCGGGUUCGAGUCACGUACAGAACG [C5U C61A G67A]	0.576
GUUCUGUUGGCGUAAUGGUAACGCGUCUCCCUCCUAAGGAGAAGACUGCGGGUUCGAGUCACGUACGAAACG [C5U C61A G68A]	≤ 0.5
GUUCUGUUGGCGUAAUGGUAACGCGUCUCCCUCCUAAGGAGAAGACUGCGGGUUCGAGUCGCGUACUGAACG [C5U C61G G67U]	≤ 0.5
GUUCUGUUGGCGUAAUGGUAACGCGUCUCCCUCCUAAGGAGAAGACUGCGGGUUCGAGUCUCGUACGGAGCG [C5U C61U A70G]	0.609
GUUCUGUUGGCGUAAUGGUAACGCGUCUCCCUCCUAAGGAGAAGACUGCGGGUUCGAGUCCUGUACGGAACG [C5U C62U]	1.03
GUUCUGUUGGCGUAAUGGUAACGCGUCUCCCUCCUAAGGAGAAGACUGCGGGUUCGAGUCCUGUCCGGAACG [C5U C62U A65C]	0.739
GUUCUAUUGGCGUAUUGGUAGCGCGUCUCCCUCCUAAGGAGAAGACUGCGGGUGCGAGUCCCGUACGGAACG [C5U G6A A15U A21G U54G]	≤ 0.5
GUUCUAUUGGCGUAAUGGUAACGCGUCUCCCUCCUAAGGCGAAGAAUGCGGGUUCGAGUCCCGUACGGAACG [C5U G6A A40C C46A]	0.578
GUUCUAUUGGAGUAAUGGAAACGCGUCUCCCUCCUAAGGAGAAGACUGCGGGUUCGAGUCCCGUACGGUACG [C5U G6A C11A U19A A69U]	≤ 0.5
GUUCUCUUGGCGUAAUGGUAACGCGUCUCCCUCCUAAGGAGAAGACUGCGGGUUCGAGUCCCGUACGGAACG [C5U G6C]	0.818
GUUCUCUUGGAGUAAUGGUAACGCGUCUCCGUCCUCAGGAGAAGACUGCGGGUUCGAGUCCCGUACGGAACG [C5U G6C C11A C31G A36C]	≤ 0.5
GUUCUGUUAGCGUAAUGGUAACGCGUCUCCCUCCUAAGGAGAAGACUGCGGGUUCGAGUCCCGUACGGAACG [C5U G9A]	0.972
GUUCUGUUAGCGUAAUGGUAAAGCGUCUCCCUCCUAAGGAGAAGACUGCGGGUUGGAGUCCCGUACGGAACG [C5U G9A C22A C55G]	≤ 0.5
GUUCUGUUAGCGUAAUGGUAAUGCGUCUCCCUCCUAAGGAGAAGACUGCGGGUUCGAGUCCCGUACGGAACG [C5U G9A C22U]	0.593
GUUCUGUUAGCGUAAUGGUAACGCGUCUCCCUCCUAAGGAGAAGACUGAGGGUUCGAGUCCCGUACGGAACG [C5U G9A C49A]	0.513
GUUCUGUUCGCGUAAUGGUAACGCGUCUCCCUCCUGAGGAGAAGACUGCGGGUUCGAGUGCCGUACGGAGCG [C5U G9C A36G C60G A70G]	≤ 0.5
GUUCUGUUCGGGUAAUGGUAACGAGGCUCCGUCCUAAGGAGAAGUCUGCGGGUUCGAGUCUCGUACGGAACG [C5U G9C C11G C24A U26G C31G A45U C61U]	≤ 0.5
GUUCUGUUCGCGUAAUGGUAACACGUCUCCCUCCUAAGGAGAAGACUGCAGGUUCGAGUCCCGUUCGGAACG [C5U G9C G23A G50A A65U]	≤ 0.5
GUUCUGUUCGCGUAAUGGUAACGCGUCUCCCUCCUAAGGAGAAGACUGCGGCUCCGAGUCCCGUACGGCACG [C5U G9C G52C U54C A69C]	≤ 0.5
